{"source": "paper PMC10975593", "about": "(ACS Omega, 2024)", "key": {"MCF-7 cancer cell line": {"tested_on": "MCF-7 cancer cell line", "assay": "MTT assay", "assay_type": "cell-based", "settings": "Homo sapiens, MCF7, 72 h", "summary_of_the_method": "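A549 in DMEM and MCF-7 in RPMI, each with 10% heat-inactivated FBS, 1% penicillin/streptomycin and 2 mmol/L glutamine at 37 °C, 5% CO2. Seeded at 2000 (A549) or 10,000 (MCF-7) cells/well and attached 24 h. Then 72 h with test compound at varying concentrations. MTT (5 mg/mL stock) added for 4 h at 37 °C, formazan dissolved in DMSO, absorbance read at 450/540 nm. Triplicates in three separate experiments.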"}, "PDK1 Direct": {"molecular_target": "T1, PDK1 Direct (Homo sapiens, UniProt O15530)", "T1 sequence (O15530 1-556)": "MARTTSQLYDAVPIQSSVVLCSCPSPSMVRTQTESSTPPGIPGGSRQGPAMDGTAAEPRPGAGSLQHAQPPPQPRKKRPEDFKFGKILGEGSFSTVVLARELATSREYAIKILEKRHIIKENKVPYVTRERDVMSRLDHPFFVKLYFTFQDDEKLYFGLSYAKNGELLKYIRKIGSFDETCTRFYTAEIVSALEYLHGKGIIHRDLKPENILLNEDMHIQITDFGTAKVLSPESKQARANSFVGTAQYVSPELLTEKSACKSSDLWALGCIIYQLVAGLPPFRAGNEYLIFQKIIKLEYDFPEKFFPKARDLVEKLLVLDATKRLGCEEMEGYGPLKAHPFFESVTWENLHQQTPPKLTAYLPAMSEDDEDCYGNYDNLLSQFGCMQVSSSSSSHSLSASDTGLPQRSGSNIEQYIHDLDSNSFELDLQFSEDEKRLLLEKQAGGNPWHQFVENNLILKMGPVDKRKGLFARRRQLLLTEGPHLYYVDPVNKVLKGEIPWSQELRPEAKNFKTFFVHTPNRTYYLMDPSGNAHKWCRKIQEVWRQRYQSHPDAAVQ", "assay": "Kinase selectivity for OMS14", "assay_type": "biochemical"}}, "note": "Where two headings read alike, the source gives them in different places."}
{"smiles": "O=C(CN1CCN(CC(=O)Nc2nc3ccccc3s2)CC1)Nc1ccc([N+](=O)[O-])cc1", "note": "[OMS14, N-(benzo[d]thiazol-2-yl)-2-(4-(2-((4-nitrophenyl)amino)-2-oxoethyl)piperazin-1-yl)acetamide]", "values": [{"measurement": "IC50", "setting": "MCF-7 cancer cell line", "result": 22.1, "unit": "µM"}, {"measurement": "inhibition at 100 µM", "setting": "PDK1 Direct; read-out: % of inhibition (mean)", "result": -7, "unit": "%"}, {"measurement": "inhibition at 100 µM", "setting": "PDK1 Direct; read-out: % of inhibition, point 1", "result": -6, "unit": "%"}, {"measurement": "inhibition at 100 µM", "setting": "PDK1 Direct; read-out: % of inhibition, point 2", "result": -8, "unit": "%"}]}
